In ChEMBL document CHEMBL4680371, “Design and Structure-Activity Relationship of a Potent Furin Inhibitor Derived from Influenza Hemagglutinin” (ACS Med Chem Lett, 2021):

How the values were obtained:
[1] = target: Furin (Homo sapiens, UniProt P09958); experiment: Inhibition of recombinant soluble human furin using pyroGlu-Arg-Thr-Lys-Arg-methyl-coumaryl-7-amide as substrate measured after 1 hr
Procedure, shortened: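 Soluble human recombinant furin was tested in a competitive kinetic assay. Ki is reported as the mean ± SD of at least two independent experiments.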

[2] = Half life in CD1 mouse plasma by LC-MS/MS analysis; assay type: ADME, cell-free; conditions: CD1, mouse
Procedure, shortened: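 Peptide incubated ex vivo in mouse plasma at 37 °C and sampled at several time points, using the ng/mL concentration range. Intact peptide quantified by high-resolution mass spectrometry and expressed as percentage remaining; t1/2 derived from the time course. Each time point run in triplicate; mean and mean ± SD reported.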

Furin, sequence (P09958 whole entry): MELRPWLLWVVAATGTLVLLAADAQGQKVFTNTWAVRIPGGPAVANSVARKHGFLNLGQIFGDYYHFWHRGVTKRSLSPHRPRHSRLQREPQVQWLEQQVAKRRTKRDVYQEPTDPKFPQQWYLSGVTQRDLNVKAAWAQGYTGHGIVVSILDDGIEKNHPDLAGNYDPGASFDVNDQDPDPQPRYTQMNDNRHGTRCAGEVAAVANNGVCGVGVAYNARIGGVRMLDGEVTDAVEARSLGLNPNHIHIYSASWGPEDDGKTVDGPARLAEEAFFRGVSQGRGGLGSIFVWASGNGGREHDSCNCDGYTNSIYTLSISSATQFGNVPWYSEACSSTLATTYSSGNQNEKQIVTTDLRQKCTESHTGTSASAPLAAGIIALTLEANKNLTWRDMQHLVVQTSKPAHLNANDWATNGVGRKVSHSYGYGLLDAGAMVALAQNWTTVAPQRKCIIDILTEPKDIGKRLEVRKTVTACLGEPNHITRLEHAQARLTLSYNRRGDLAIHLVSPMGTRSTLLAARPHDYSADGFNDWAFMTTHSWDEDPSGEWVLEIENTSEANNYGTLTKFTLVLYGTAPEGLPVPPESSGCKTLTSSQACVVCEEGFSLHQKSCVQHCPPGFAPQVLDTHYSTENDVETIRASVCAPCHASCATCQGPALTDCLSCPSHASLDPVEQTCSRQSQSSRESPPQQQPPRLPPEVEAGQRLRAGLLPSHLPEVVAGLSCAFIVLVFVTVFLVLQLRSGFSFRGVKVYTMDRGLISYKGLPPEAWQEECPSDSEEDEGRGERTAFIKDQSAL

For CC(=O)N[C@@H](CCCNC(=N)N)C(=O)N[C@@H](C)C(=O)N[C@@H](CCCNC(=N)N)C(=O)N[C@@H](CCCNC(=N)N)C(=O)N[C@@H](CCCNC(=N)N)C(=O)N[C@@H](CCCCN)C(=O)N[C@@H](CCCCN)C(=O)NN(CCCNC(=N)N)CC(=O)N[C@@H](Cc1ccccc1)C(N)=O, the Ki [1] was 2500 nM and the half-life [2] was 155 s.
With CC(=O)N[C@@H](CCCNC(=N)N)C(=O)N[C@@H](C)C(=O)N[C@@H](Cc1ccccc1)C(=O)N[C@@H](CCCNC(=N)N)C(=O)N[C@@H](CCCNC(=N)N)C(=O)N[C@@H](CCCCN)C(=O)N[C@@H](CCCCN)C(=O)N[C@@H](CCCNC(=N)N)C(=O)N[C@H](C(N)=O)[C@@H](C)O the Ki [1] was 29 nM and the half-life [2] was 12.6 s.
Work on CC(=O)N[C@@H](CCCNC(=N)N)C(=O)N[C@@H](Cc1ccccc1)C(=O)N[C@@H](CCCNC(=N)N)C(=O)N[C@@H](CCCNC(=N)N)C(=O)N[C@@H](CCCNC(=N)N)C(=O)N[C@@H](CCCCN)C(=O)N[C@@H](CCCCN)C(=O)N[C@@H](CCCNC(=N)N)C(=O)N[C@H](C(N)=O)[C@@H](C)O yielded a Ki [1] of 23 nM and a half-life [2] of 57.6 s.
Work on CC(=O)N[C@@H](Cc1ccccc1)C(=O)N[C@@H](C)C(=O)N[C@@H](CCCNC(=N)N)C(=O)N[C@@H](CCCNC(=N)N)C(=O)N[C@@H](CCCNC(=N)N)C(=O)N[C@@H](CCCCN)C(=O)N[C@@H](CCCCN)C(=O)N[C@@H](CCCNC(=N)N)C(=O)N[C@H](C(N)=O)[C@@H](C)O yielded a Ki [1] of 14 nM and a half-life [2] of 33.6 s.
For CC(=O)N[C@@H](CCC(=O)O)C(=O)N[C@@H](C)C(=O)N[C@@H](CCCNC(=N)N)C(=O)N[C@@H](CCCNC(=N)N)C(=O)N[C@@H](CCCNC(=N)N)C(=O)N[C@@H](CCCCN)C(=O)N[C@@H](CCCCN)C(=O)N[C@@H](CCCNC(=N)N)C(=O)N[C@H](C(N)=O)[C@@H](C)O, the Ki [1] was 11 nM.
CC(=O)N[C@@H](CCCNC(=N)N)C(=O)N[C@@H](C)C(=O)N[C@@H](Cc1c[nH]cn1)C(=O)N[C@@H](CCCNC(=N)N)C(=O)N[C@@H](CCCNC(=N)N)C(=O)N[C@@H](CCCCN)C(=O)N[C@@H](CCCCN)C(=O)N[C@@H](CCCNC(=N)N)C(=O)N[C@H](C(N)=O)[C@@H](C)O showed a Ki [1] of 25 nM.
With CSCC[C@H](NC(C)=O)C(=O)N[C@@H](C)C(=O)N[C@@H](CCCNC(=N)N)C(=O)N[C@@H](CCCNC(=N)N)C(=O)N[C@@H](CCCNC(=N)N)C(=O)N[C@@H](CCCCN)C(=O)N[C@@H](CCCCN)C(=O)N[C@@H](CCCNC(=N)N)C(=O)N[C@H](C(N)=O)[C@@H](C)O the Ki [1] was 12 nM.
CC[C@H](C)[C@H](NC(=O)[C@H](C)NC(=O)[C@H](CCCNC(=N)N)NC(C)=O)C(=O)N[C@@H](CCCNC(=N)N)C(=O)N[C@@H](CCCNC(=N)N)C(=O)N[C@@H](CCCCN)C(=O)N[C@@H](CCCCN)C(=O)N[C@@H](CCCNC(=N)N)C(=O)N[C@H](C(N)=O)[C@@H](C)O gave a Ki [1] of 26 nM.
For CC[C@H](C)[C@H](NC(=O)[C@H](CCCNC(=N)N)NC(C)=O)C(=O)N[C@@H](CCCNC(=N)N)C(=O)N[C@@H](CCCNC(=N)N)C(=O)N[C@@H](CCCNC(=N)N)C(=O)N[C@@H](CCCCN)C(=O)N[C@@H](CCCCN)C(=O)N[C@@H](CCCNC(=N)N)C(=O)N[C@H](C(N)=O)[C@@H](C)O, the Ki [1] was 20 nM.
In the case of CC(=O)N[C@@H](CCCNC(=N)N)C(=O)N[C@@H](C)C(=O)N[C@@H](CCCNC(=N)N)C(=O)NC1(C(=O)N[C@@H](CCCNC(=N)N)C(=O)N[C@@H](CCCCN)C(=O)N[C@@H](CCCCN)C(=O)N[C@@H](CCCNC(=N)N)C(=O)N[C@H](C(N)=O)[C@@H](C)O)CCCC1, the Ki [1] is reported as 50 nM.
With CC(=O)N[C@@H](CCCNC(=N)N)C(=O)N[C@H](C(=O)N[C@@H](CCCNC(=N)N)C(=O)N[C@@H](CCCNC(=N)N)C(=O)N[C@@H](CCCNC(=N)N)C(=O)N[C@@H](CCCCN)C(=O)N[C@@H](CCCCN)C(=O)N[C@@H](CCCNC(=N)N)C(=O)N[C@H](C(N)=O)[C@@H](C)O)[C@@H](C)O the Ki [1] was 16 nM.
CC(=O)N[C@@H](CCCNC(=N)N)C(=O)N[C@@H](C)C(=O)N[C@@H](Cc1ccc(O)cc1)C(=O)N[C@@H](CCCNC(=N)N)C(=O)N[C@@H](CCCNC(=N)N)C(=O)N[C@@H](CCCCN)C(=O)N[C@@H](CCCCN)C(=O)N[C@@H](CCCNC(=N)N)C(=O)N[C@H](C(N)=O)[C@@H](C)O gave a Ki [1] of 48 nM.
Work on CC(=O)N[C@@H](CCCNC(=N)N)C(=O)N[C@H](C(=O)N[C@@H](CCCNC(=N)N)C(=O)N[C@@H](CCCNC(=N)N)C(=O)N[C@@H](CCCNC(=N)N)C(=O)N[C@@H](CCCCN)C(=O)N[C@@H](CCCCN)C(=O)N[C@@H](CCCNC(=N)N)C(=O)N[C@H](C(N)=O)[C@@H](C)O)C(C)C yielded a Ki [1] of 16 nM.
Work on CC(=O)N1CCC[C@@H]1C(=O)N[C@@H](C)C(=O)N[C@@H](CCCNC(=N)N)C(=O)N[C@@H](CCCNC(=N)N)C(=O)N[C@@H](CCCNC(=N)N)C(=O)N[C@@H](CCCCN)C(=O)N[C@@H](CCCCN)C(=O)N[C@@H](CCCNC(=N)N)C(=O)N[C@H](C(N)=O)[C@@H](C)O yielded a Ki [1] of 13 nM.
